Assay results from ChEMBL document CHEMBL4613269, “2-((4-Arylpiperazin-1-yl)methyl)benzonitrile Derivatives as Orally Available Inhibitors of Hepatitis C Virus with a Novel Mechanism of Action” (J Med Chem, 2020).
Activity calls are given as the source filed them. No cut-off for these calls is given here.

Key:
Coxsackievirus B3 = test: Antiviral activity against Coxsackievirus B3 infected in Vero cells assessed as reduction in virus-induced cytopathic effect incubated for 48 hrs by Reed-Muench method; assay type: functional, organism-based; settings: Enterovirus B
[1] = Cytotoxicity in human Huh7.5 cells assessed as reduction in cell viability incubated for 96 hrs by MTT assay; assay type: cell-based
How it was run: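 Huh7.5 cells seeded 24 h before compound addition. Viability read by MTT at 96 h. Eight-step 1:5 serial dilutions in triplicate; CC50 by Reed & Muench; three independent experiments.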

[2] = Clearance in Sprague-Dawley rat at 5 mg/kg, iv measured after 0.08 to 72 hrs post dose by LC-MS/MS analysis; assay type: ADME, organism-based; settings: in vivo
How it was run: (§1)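 Single dose to fasted (12 h) animals: oral gavage 15 mg/kg as suspension in 0.5% CMC-Na, or iv 5 mg/kg dissolved in citric acid buffer pH 5.0 with 2.5% DMSO. Jugular vein blood on heparin at 0.08 (iv only) to 72 h. Plasma assayed by LC-MS/MS; parameters from noncompartmental analysis.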

Hepatitis C virus [3] = test: Resistance index, ratio of EC50 for antiviral activity against HCV with glycoprotein E1 F291V mutant infected in human Huh7.5 cells to EC50 for Antiviral activity against HCV with wild type glycoprotein E1 infected in human Huh7.5 cells; assay type: functional, Hepacivirus hominis
How it was run: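 Huh7.5 cells seeded at 3×10^4/cm² and incubated 24 h, then infected with wild-type or E1 F291V mutant HCV while simultaneously treated with compound in eight-step 1:5 serial dilutions, run in triplicate. Intracellular HCV RNA was read by qRT-PCR at 72 h (2^-ΔCT, normalized to GAPDH). EC50 by Reed & Muench; the index is mutant EC50 over wild-type EC50.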

Hepatitis C virus [4] = test: Synergistic antiviral activity against HCV infected in human Huh7.5 cells assessed as reduction in HCV core protein level by measuring (q) value at 0.1 uM in presence of 0.025 uM simeprevir incubated for 72 hrs by Western blot assay based Webb method relative to control; assay type: functional, Hepacivirus hominis
How it was run: (§2)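 Huh7.5 cells in 6-well plates were infected with HCV in the presence of 0.1 μM test compound combined with simeprevir 0.025 μM, sofosbuvir 0.1 μM or daclatasvir 0.016 nM. Western blot at 72 h gave HCV core protein relative to actin, normalized to control. q calculated by Webb's method (q<1 antagonism, =1 addition, >1 synergy); over 3 independent experiments.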

[5] = Half life in beagle dog at 15 mg/kg, po measured after 0.08 to 72 hrs post dose by LC-MS/MS analysis; assay type: ADME, organism-based, Canis lupus familiaris; settings: in vivo; how it was run: as §1
[6] = AUC (0 to 72 hrs) in Sprague-Dawley rat at 5 mg/kg, iv measured after 0.08 to 72 hrs post dose by LC-MS/MS analysis; assay type: ADME, organism-based; set-up: time < 72 hr, dose 5 mg/kg, route intravenous; settings: in vivo; how it was run: as §1
Hepatitis C virus [7] = test: Antiviral activity against HCV GS4.3 infected in human Huh7.5 cells assessed as reduction in viral replication at 0.3125 to 5 uM simultaneously treated with viral infection for 4 hrs and measured after 72 hrs by In-Cell Western assay; assay type: functional, organism-based; settings: Hepacivirus hominis
How it was run: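 Huh7.5 cells infected with HCV while incubated with compound, either for 4 h across a concentration series or at 1.0 µM for varied times down to 15 min. Supernatant then replaced with fresh medium. Intracellular Core protein measured by In-Cell Western at 72 h.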

[8] = Cytotoxicity in MDCK cells assessed as reduction in cell viability; assay type: cell-based, Canis lupus familiaris; settings: dog
[9] = Cmax in Sprague-Dawley rat at 15 mg/kg, po measured after 0.08 to 72 hrs post dose by LC-MS/MS analysis; assay type: ADME, organism-based; set-up: dose 15 mg/kg, route oral; settings: in vivo; how it was run: as §1
[10] = Clearance in beagle dog at 5 mg/kg, iv measured after 0.08 to 72 hrs post dose by LC-MS/MS analysis; assay type: ADME, organism-based, Canis lupus familiaris; settings: in vivo; how it was run: as §1
[11] = Drug level in beagle dog at 15 mg/kg, po measured after 24 hrs post dose by LC-MS/MS analysis; assay type: ADME, organism-based, Canis lupus familiaris; settings: in vivo, read-out: Drug uptake; how it was run: as §1
Hepatitis C virus [12] = test: Antiviral activity against HCV GS4.3 infected in human Huh7.5 cells assessed as reduction in viral NS3 protein levels at 0.1 to 5 uM incubated for 14 days by Western blot assay; assay type: functional, organism-based; settings: Hepacivirus hominis
Hepatitis C virus [13] = test: Antiviral activity against HCV with wild type glycoprotein E1 infected in human Huh7.5 cells assessed as reduction in viral RNA levels incubated for 72 hrs by qRT-PCR analysis; assay type: functional, organism-based, Hepacivirus hominis; settings: Huh7.5, 72 h
How it was run: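 Huh7.5 cells seeded 24 h, then infected with wild-type (or mutant) HCV with compound added at the same time. Incubated 72 h. Intracellular HCV RNA measured by qRT-PCR, 2^-ΔCt method, normalized to GAPDH. Eight-step 1:5 serial dilutions in triplicate; EC50 by Reed & Muench; three independent experiments.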

[14] = Drug level in Sprague-Dawley rat at 15 mg/kg, po measured after 24 hrs post dose by LC-MS/MS analysis; assay type: ADME, organism-based; settings: in vivo, read-out: Drug uptake; how it was run: as §1
[15] = Bioavailability in Sprague-Dawley rat at 5 mg/kg, iv measured after 0.08 to 72 hrs post dose by LC-MS/MS analysis; assay type: ADME, organism-based; settings: in vivo; how it was run: as §1
Hepatitis C virus [16] = test: Antiviral activity against HCV with glycoprotein E1 F291V mutant infected in human Huh7.5 cells assessed as reduction in viral RNA levels incubated for 72 hrs by qRT-PCR analysis; assay type: functional, organism-based, Hepacivirus hominis
How it was run: (§3)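 Huh7.5 cells seeded at 3×10^4/cm², infected 24 h later with wild-type or mutant HCV stock while compound or solvent was added at the same time. Intracellular HCV RNA measured by qRT-PCR at 72 h, normalised to GAPDH, 2^-ΔCT method. EC50 by Reed & Muench from eight-step 1:5 serial dilutions, triplicate wells.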

Hepatitis C virus [17] = test: Induction of HCV GS4.3 viral particles inactivation infected in human Huh7.5 cells assessed as reduction in viral protein levels at 1 uM pre-incubated with virus for 2 hrs before viral infection and measured after 72 hrs by Western blot assay; assay type: functional, organism-based; settings: Hepacivirus hominis
How it was run: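 Huh7.5 cells inoculated with HCV stock pre-treated 2 h with 1.0 μM compound, then diluted 20-fold (final 0.05 μM). Control stocks were treated with 0.05 μM or 1.0 μM. Intracellular proteins were extracted and analysed by western blot at 72 h, with HCV Core/actin ratio normalized to control.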

[18] = Apparent Volume of distribution in Sprague-Dawley rat at 15 mg/kg, po measured after 0.08 to 72 hrs post dose by LC-MS/MS analysis; assay type: ADME, organism-based; settings: in vivo; how it was run: as §1
Hepatitis C virus [19] = test: Antiviral activity against HCV GS4.3 infected in human Huh7.5 cells assessed as […] at 0.008 to 1 uM simultaneously treated with viral infection and measured after 72 hrs by Western blot assay; assay type: functional, organism-based; settings: Hepacivirus hominis
Hepatitis C virus [20] = test: Antiviral activity against HCV expressing NS3 D168V mutant by qRT-PCR analysis based by Reed-Muench method; assay type: functional, organism-based, Hepacivirus hominis; how it was run: as §3
Hepatitis C virus [21] = test: Antiviral activity against HCV GS4.3 infected in human Huh7.5 cells assessed as reduction in viral NS3 protein levels at 0.2 to 5 uM incubated for 72 hrs by Western blot assay; assay type: functional, organism-based; settings: Hepacivirus hominis
[22] = Drug level in Sprague-Dawley rat at 15 mg/kg, po measured after 72 hrs post dose by LC-MS/MS analysis; assay type: ADME, organism-based; settings: in vivo, read-out: Drug uptake; how it was run: as §1
Hepatitis C virus [23] = test: Synergistic antiviral activity against HCV infected in human Huh7.5 cells assessed as reduction in HCV core protein level by measuring (q) value at 0.1 uM in presence of 0.016 nM daclatasvir incubated for 72 hrs by Western blot assay based Webb method relative to control; assay type: functional, Hepacivirus hominis; how it was run: as §2

`CN(C)CCN(C)c1ccc(C#N)c(CN2CCN(c3ccc(Cl)cc3)CC2)c1` gave an EC50 (Coxsackievirus B3) of 7.41 µM, a CC50 at 96 h [1] of 12.8 to 14.8 µM and a clearance [2] of 18.1 mL/min/kg. The “Ratio EC50” value (Hepatitis C virus [3]) was 20, the Ratio (Hepatitis C virus [4]) was 1.05 and the half-life [5] was 12.7 h. For the same compound, the AUC(0-t) at 72 h [6] was 5420 ng·h/mL, the Activity (Hepatitis C virus [7]) was “Dose-dependent effect” and the CC50 [8] was 4.28 µM. It also gave a Cmax [9] of 501 ng/mL, a clearance [10] of 79.2 mL/min/kg and a concentration at 24 h [11] of 15.6 ng/mL. The Activity (Hepatitis C virus [12]) was “inactive”, the EC50 (Hepatitis C virus [13]) was 0.006 µM and the concentration at 24 h [14] was 119 ng/mL. For the same compound, the bioavailability [15] was 59%, the EC50 (Hepatitis C virus [16]) was 0.12 µM and the Activity (Hepatitis C virus [17]) was “inactive”. The Vz [18] was 34.83407 L/kg, the Activity (Hepatitis C virus [19]) was “Active” and the EC50 (Hepatitis C virus [20]) was 0.03 µM. For the same compound, the Activity (Hepatitis C virus [21]) was “inactive”, the concentration at 72 h [22] was 13.7 ng/mL and the Ratio (Hepatitis C virus [23]) was 1.27.
